Hits are enriched below; roughly 2.4% of the tested compounds scored in any of these assays.
Scp-1 inhibitor: blocks human Scp-1 phosphatase activity | Recombinant Scp1, phosphopeptide, malachite green phosphate absorbance | AID 493091 | inhibition, % at 20 µM | hit rate 0.88% among 340,000 | Q9GZU7;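 active = inhibition above about 50% at 20 µM, limit read from the data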;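 note: plate controls were DMSO wells with enzyme for no effect and wells lacking enzyme for full effect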
Target sequence (Q9GZU7 76-261 limits assumed): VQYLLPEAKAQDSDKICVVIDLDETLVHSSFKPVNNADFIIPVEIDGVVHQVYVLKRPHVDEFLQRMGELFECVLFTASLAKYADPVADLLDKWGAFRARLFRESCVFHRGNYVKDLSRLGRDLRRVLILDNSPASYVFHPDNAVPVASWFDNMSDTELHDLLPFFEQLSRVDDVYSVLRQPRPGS
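System: SCP-1 catalytic domain; Reagent: Phospho 17-mer peptide substrate; Doses: one concentration, 20 µM, with 1.0% DMSO; Incubation: 45 min room-temperature reaction, 5 min colour, 30 min stabiliser; Signal: Phosphate-binding colour reagent, absorbance read at 630 nm.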
STEP block: inhibitors of human striatal-enriched phosphatase STEP. P54829. recombinant STEP, OMFP fluorogenic substrate, fluorescence. inhibition, % at 20 µM. hit rate 0.25% among 360,000. AID 588621;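 active = inhibition at 20 µM, scaled per plate between control wells, above about 37%, limit read from the data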;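 note: 0% = DMSO with enzyme and substrate and 100% = substrate only without enzyme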
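Material: STEP (striatal-enriched tyrosine phosphatase) enzyme, cell-free | Medium: 50 mM Bis-Tris pH 6.0 with 2.5 mM DTT and 0.005% Tween 20 | Read-out: Percent inhibition scaled to no-enzyme and uninhibited-enzyme controls, plate-pattern corrected | Signal: Fluorescence read at 480 nm ex / 540 nm em | Times: 20 min reaction, room temperature, in the dark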
NadD block: NadD (S. aureus) enzyme inhibition | purified NadD enzyme, colorimetric absorbance read-out | inhibition, % at 20 µM | hit rate 0.78% among 360,000; in the data active = inhibition above about 26%
DNMT1 inh: inhibitors of human DNMT1 | DNMT1 molecular beacon, Hinp1I cleavage, fluorescence | inhibition (reported as % activation of signal), % at 10 µM | hit rate 0.83% among 360,000; in the data active = inhibition above about 50%
SUMO1-SIM PPI: modulators of human SUMO1-mediated protein-protein interactions | P63165 | SUMO1 binding to a labelled peptide, TR-FRET, 1 h | inhibition, % at 20 µM | hit rate 0.33% among 360,000 | AID 602429; in the data active = inhibition above about 37%
Target sequence (P63165 whole entry, looked up): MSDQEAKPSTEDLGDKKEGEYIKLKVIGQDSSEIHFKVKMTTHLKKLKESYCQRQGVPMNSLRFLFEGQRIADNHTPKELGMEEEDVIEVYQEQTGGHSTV
LMPTP inh: LMPTP (human) inhibition; P24666; recombinant LMPTP-A, OMFP fluorogenic substrate, fluorescence intensity; inhibition, % at 20 µM; hit rate 0.22% among 360,000;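 active = compounds that cut the enzyme signal by at least half of the control window in the single-dose screen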;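 note: plate controls were DMSO wells with enzyme plus substrate for no effect and substrate without enzyme for full effect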
Target sequence (P24666 whole entry, looked up): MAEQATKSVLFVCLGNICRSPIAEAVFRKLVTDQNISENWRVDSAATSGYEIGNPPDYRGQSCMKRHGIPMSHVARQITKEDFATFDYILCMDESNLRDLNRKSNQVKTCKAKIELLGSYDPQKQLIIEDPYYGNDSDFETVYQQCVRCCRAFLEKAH
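Assay system: LMPTP-A phosphatase enzyme | Input: 0.625 nM enzyme | Also added: Fluorogenic phosphatase substrate OMFP at 400 µM final | Compound dosing: One test concentration per compound, 20 µM, with 3% DMSO overall | Schedule: 50 min enzyme reaction at room temperature, protected from light | Signal: Fluorescence intensity | Benchmarks: no-enzyme and uninhibited controls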
DNMT1 inh conf: confirmation of human DNMT1 inhibitors | shares compounds with DNMT1 inh | DNMT1 molecular beacon HinP1I cleavage, fluorescence | inhibition, % at 10 µM | hit rate 8% among 2,300;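 active = average inhibition of at least 30% in the single-concentration confirmation test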
Beacon interf: shows spectral interference in the DNMT1 beacon assay; hit rate 1% among 2,300; activation (fluorescence interference), % at 10 µM; AID 602387; DNMT1 molecular beacon spectral interference counterscreen, fluorescence 485/520; shares compounds with DNMT1 inh;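 active = activation of at least 30% at 10 µM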;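 note: DNMT1 catalytic domain with a HinP1I cleavage step and a FAM/dabcyl DNA beacon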
* hit, by the source's call; . = not tested or not shown.

SMILES | Scp-1 inhibitor | STEP block | NadD block | DNMT1 inh | SUMO1-SIM PPI | LMPTP inh | DNMT1 inh conf | Beacon interf
Cc1ccc(/C=C2\SC(N3CCN(C(c4ccccc4)c4ccccc4)CC3)=NC2=O)o1 | -6 | 3 | 59* | 79* | -1 | 6 | -4 | -5
Cc1nn(C)c(C)c1NC(=O)CSc1nc(Cc2ccccc2)nc2c1cnn2-c1ccccc1 | 7 | 4 | -1 | 51* | -5 | 0 | 1 | -1
CCCN(CC(=O)Nc1ccccc1OC)C(=O)c1ccc(S(=O)(=O)Nc2ccccc2)cc1 | -4 | -2 | 3 | 62* | -4 | -1 | 1 | -8
O=C(C[C@@H]1C/C=C\C[C@@H](Cc2ccc(F)cc2)C(=O)OC[C@@H](Cc2ccccc2)NC1=O)N[C@H](CO)Cc1ccccc1 | -2 | -1 | -1 | 68* | 2 | 2 | 3 | 0
Oc1ccc(Cl)c2cccnc12 | -2 | 0 | 1 | 6 | -4 | 0 | . | .
O=[N+]([O-])c1ccc(-c2cn(-c3ccc(Cl)cc3)cn2)cc1 | . | 25 | 5 | 54* | 75* | 15 | 5 | 0
CCC(CC)C(=O)N(C)c1c(C)nc2c(OCc3ccccc3C)cccn12 | . | 0 | -1 | 68* | -4 | 1 | 0 | 0
CC(C)Cn1c(-c2cccc(S(=O)(=O)N3CCOCC3)c2)n[nH]c1=S | -4 | 0 | 1 | 4 | 7 | -2 | . | .
Cc1ccc(N=Cc2nc(-c3ccc(C)cc3)oc2O)cc1 | 2 | -2 | 0 | 5 | -3 | -1 | . | .
O=C(Nc1ccc2c(c1)C(=O)NC2=O)c1cc(Cl)ccc1Cl | -13 | -1 | -6 | -1 | -130 | -14 | . | .
Cc1ccc(N=C2NC(=O)/C(=C/C=C/c3ccco3)S2)cc1 | 34 | 6 | 34* | 87* | 11 | 6 | 2 | 4
CCOC(=O)c1cc(-c2ccc(C)o2)nn1CCC#N | -10 | -11 | 1 | -2 | -3 | 0 | . | .
CC(=O)CSc1nsc(SCC(C)=O)c1C#N | 5 | 1 | 14 | -10 | 24 | 17 | . | .
CC(C)OC(=O)c1cc(=O)[nH]c2ccccc12 | -5 | 0 | 6 | 4 | -3 | 0 | . | .
O=C(CNC(=O)c1cccc(N2C(=O)c3ccccc3C2=O)c1)Nc1ccc(F)c(F)c1 | -2 | 1 | -6 | 8 | -8 | 1 | . | .
Cc1ccc(S(=O)(=O)N2CCCC2CNC(=O)C(=O)Nc2ccc(F)cc2)cc1 (stereo unspecified) | -2 | 0 | -4 | 54* | 0 | 1 | 2 | 4
O=C(Cn1cc(COc2ccc(C(=O)c3ccccc3)cc2)nn1)c1ccc(O)cc1 | -14 | -5 | 5 | 39 | 5 | 0 | . | .
Cc1nc2ncnn2c(C)c1CCC(=O)N1CCN(c2ccccn2)CC1 | -7 | 2 | -3 | 2 | 2 | 0 | . | .
Cc1ccc(C(=O)OCc2cc(=O)n3ccsc3n2)s1 | -7 | -5 | 1 | 2 | 29 | 0 | . | .
COc1ccc2nc3ccccc3nc2c1NC(=O)c1ccc(Cl)cc1Cl | -4 | -50 | -8 | 57* | -8 | -4 | 29 | 37*
O=C(CN1CCN(c2ccccc2)CC1)NC(=O)NCc1ccco1 | -2 | 4 | -1 | 1 | 3 | 0 | . | .
Oc1cccc(Nc2c3ccccc3nc3ccccc23)c1 | 5 | 1 | -12 | 43 | -23 | 11 | . | .
Cc1ccc(NC(=O)c2ccc3c(c2)C(=O)N(c2ccccc2C)C3=O)nc1 | 0 | -5 | -3 | 80* | -33 | 1 | 2 | 3
Cc1cc(C(=O)C(C)Cl)c(C)n1Cc1ccco1 (stereo unspecified) | 0 | 0 | 13 | 65* | 2 | 2 | 1 | -1
O=C(COC(=O)c1ccc2c(c1)C(=O)N(c1cccc3ncccc13)C2=O)c1ccc(Cl)cc1 | 2 | 2 | 9 | 29 | 4 | 24 | . | .
SMILES | Scp-1 inhibitor | STEP block | NadD block | DNMT1 inh | SUMO1-SIM PPI | LMPTP inh | DNMT1 inh conf | Beacon interf
Cc1ccc(-c2cc(C(F)F)n3ncc(C(=O)NCc4ccco4)c3n2)cc1 | 6 | -2 | -2 | 76* | 3 | 0 | 0 | -10
CN1CCN(C(=O)c2ccccc2N(Cc2ccccc2)S(C)(=O)=O)CC1 | -4 | -2 | 0 | 1 | 4 | -2 | . | .
CCn1nnnc1SCC(=O)N1CCN(c2ccccc2)CC1 | -5 | 0 | -1 | -27 | -2 | 0 | . | .
COc1ccc(OCc2cn(CC(=O)c3ccc(O)cc3)nn2)cc1 | -2 | 6 | 7 | 57* | 8 | 0 | 4 | -2
Cc1ccc(CCNC(=O)c2cc(C)nn2-c2ccccc2)cc1 | -7 | -1 | 0 | 61* | -1 | 0 | 2 | 1
O=C(CCN1CCN(c2ccccc2)CC1)N/N=C/c1ccc(O)c(O)c1O | 1 | 4 | 30 | 79* | 23 | 67* | 3 | 2
O=C(Oc1cccc(NC(=O)c2ccco2)c1)c1ccc(Br)c(S(=O)(=O)N2CCCCC2)c1 | -16 | 2 | 13 | -4 | -2 | 3 | . | .
CCOc1ccc2ccccc2c1CNc1nnnn1CC | 1 | 1 | -4 | 92* | -5 | -1 | 0 | 0
C[C@@H](C(=O)Nc1nccs1)N1C(=O)C2CC=CCC2C1=O (stereo partly specified) | -1 | -3 | 1 | 60* | 3 | 3 | -1 | 4
CCC1CCCCN1CC(O)COCc1cccc(OC)c1 (stereo unspecified) | -4 | 0 | -1 | 0 | -2 | 1 | . | .
COc1ccc(-c2ccc3c(=O)cc(-c4ccsc4)oc3c2)cn1 | 1 | -2 | -3 | 53* | 19 | 33 | 1 | 2
Cc1nnc(-c2cnn(-c3ccccc3)c2N)n1Cc1cccc(C(F)(F)F)c1 | -10 | 3 | 9 | 0 | -5 | -1 | . | .
COc1ccc(CC(=O)Nc2ccc(-c3noc(-c4ccc(Cl)cc4)n3)cc2)cc1 | 10 | 6 | 8 | 51* | 15 | 22 | 4 | -5
Cc1cc(-c2ccco2)c(C#N)c2nc3ccccc3n12 | 66* | 25 | 27 | 69* | 30 | 73* | 5 | 9
CCN(CC)C(=O)CN(c1cccc(Br)c1)S(C)(=O)=O | 7 | 0 | -3 | -1 | -2 | 0 | . | .
CCCC(=O)Nc1nc(C)c(-c2csc(Nc3ccccc3OC)n2)s1 | 1 | -1 | 8 | -24 | 4 | 2 | . | .
O=C(c1ccccc1)C1OC1C(=O)c1ccccc1 (stereo unspecified) | -10 | 4 | -4 | 50* | 9 | 3 | 9 | 10
